In the library only some 4% were active in any assay of this set; here they are far more common.
Mdm2-MdmX inh – disrupts the human Mdm2-MdmX interaction. O15151+Q00987. SaOS-2 split-luciferase Mdm2/MdmX complementation, luminescence. inhibition, % at 8 µM. 330,000 compounds, 3% hits. AID 485346;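 active = inhibition of at least 50% at 8 µM in the primary screen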
UPR XBP1 act – activators of adaptive arm of unfolded protein response (XBP1). CHO-XBP1 luciferase reporter, IRE1-XBP1 UPR activation, luminescence; percent of tunicamycin response, DMSO as zero. 330,000 compounds, 0.33% hits. AID 463104. activation, % at 20 µM;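 active = versus positive control, 20 µM dose yields 30% or more activation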;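 also: 100% = tunicamycin at 10 µg/mL and 0% = DMSO only wells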
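Material: CHO-XBP1 cells stably carrying IRE1-XBP1-driven luciferase reporter / Amount: 1000 cells per well / Compound: 20 µM, 1% DMSO / Times: 6 h treatment, 37 °C / Detection: luciferase luminescence / Measure: % activation of reporter signal versus tunicamycin and DMSO controls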
CHOP UPR activ – apoptotic UPR (CHOP) activation. activation, % at 10 µM. CHO-CHOP luciferase reporter, luminescence; percent of tunicamycin response over DMSO baseline. AID 449763. 330,000 compounds, 0.34% hits;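 active = at 10 µM dose, activation of 40% or more, normalized to positive control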;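 also: 100% = tunicamycin at 10 µg/mL and 0% = DMSO alone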
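Evaluation: % reporter activation, DMSO baseline versus tunicamycin full activation; System: CHO-CHOP luciferase reporter cell line; Input: 500 cells/well; Incubation: 6 h compound treatment, 37 °C; Measured by: Steady-Glo luciferase luminescence; Dosing: one dose, 10 µM in 0.5% DMSO; Buffer or medium: F12 medium, 10% FBS; Benchmarks: positive tunicamycin 10 µg/mL, negative DMSO alone.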
ABHD5 PLIN5 PPI – blocks binding of human ABHD5 to perilipin-5; Split G. princeps luciferase complementation, luminescence, 4 h; 360,000 compounds, 0.78% hits; inhibition, % at 4 µM; AID 602281;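 active = inhibition above the mean inhibition across every tested compound plus 3 SD, cut at about 22% in these data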;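 also: 0% = DMSO only wells and the 100% control is not disclosed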
Target sequence (Q00G26 whole entry, looked up): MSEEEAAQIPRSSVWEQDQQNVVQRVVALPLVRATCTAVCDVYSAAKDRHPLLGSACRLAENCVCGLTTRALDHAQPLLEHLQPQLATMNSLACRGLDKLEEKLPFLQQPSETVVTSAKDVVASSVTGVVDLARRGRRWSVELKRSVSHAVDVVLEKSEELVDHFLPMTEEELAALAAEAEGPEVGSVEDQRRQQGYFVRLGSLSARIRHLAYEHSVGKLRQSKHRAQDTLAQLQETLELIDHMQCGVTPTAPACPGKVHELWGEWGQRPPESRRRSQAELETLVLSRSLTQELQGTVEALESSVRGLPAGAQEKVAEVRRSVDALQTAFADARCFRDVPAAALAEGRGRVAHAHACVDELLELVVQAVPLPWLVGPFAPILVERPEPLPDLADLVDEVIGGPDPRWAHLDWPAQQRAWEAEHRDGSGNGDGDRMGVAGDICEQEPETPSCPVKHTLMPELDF
Target sequence (Q8WTS1 whole entry, looked up): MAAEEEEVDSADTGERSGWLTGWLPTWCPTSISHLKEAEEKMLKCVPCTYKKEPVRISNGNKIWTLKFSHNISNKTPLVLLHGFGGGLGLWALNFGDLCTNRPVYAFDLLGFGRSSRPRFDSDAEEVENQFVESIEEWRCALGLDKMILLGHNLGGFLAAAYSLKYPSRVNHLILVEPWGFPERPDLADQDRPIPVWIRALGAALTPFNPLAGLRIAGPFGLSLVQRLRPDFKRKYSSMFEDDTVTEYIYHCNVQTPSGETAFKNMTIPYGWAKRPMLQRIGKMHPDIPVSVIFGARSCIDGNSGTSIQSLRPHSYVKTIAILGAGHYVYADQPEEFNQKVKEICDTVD
Exocytosis inh – lytic granule exocytosis inhibition | 360,000 compounds, 0.66% hits | AID 651702 | TALL-104 LAMP-1 surface exposure, flow cytometry; cells stimulated with thapsigargin and PMA | inhibition, % at 10 µM;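 active = inhibition above about 55%, limit read from the data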
CHOP UPR conf – confirmation of apoptotic unfolded protein response (CHOP) activators. activation, % at 10 µM. 1,000 compounds, 64% hits. shares compounds with CHOP UPR activ. CHO-CHOP cells, CHOP-luciferase reporter luminescence; percent of tunicamycin response, DMSO as zero; in the data active = activation above about 33%;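 also: 0% = DMSO wells and 100% = tunicamycin 10 µg/mL wells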
Mdm2-MdmX conf – confirmation of human Mdm2/MdmX interaction inhibitors | shares compounds with Mdm2-MdmX inh | Mdm2-MdmX binding, luminescent assay | inhibition, % at 8 µM | 10,000 compounds, 55% hits | AID 489028; in the data active = inhibition above about 40%
Full FLuc ctr – counter-screen for Mdm2/MdmX inhibitors: full-length luciferase; 6,200 compounds, 77% hits; inhibition, % at 8 µM; shares compounds with Mdm2-MdmX inh; SaOS-2 full-length luciferase counterscreen, luminescence;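 active = mean inhibition at 8 µM reaching about 37%, which flags the compound as non-specific, limit read from the data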;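 also: p53-null SaOS-2 cells with luciferase driven by a doxycycline-inducible promoter; compound on cells about two nights before reading with doxycycline added after day one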
ABHD5 PLIN5 conf – confirmation of human ABHD5-PLIN5 interaction inhibitors | shares compounds with ABHD5 PLIN5 PPI | 2,200 compounds, 67% hits | AID 651612 | inhibition, % at 4 µM | biochemical ABHD5-PLIN5 interaction, luminescence; in the data active = inhibition above about 23%;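 also: 0% = DMSO vehicle wells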
HNF4 counter – counter-screen for ABHD5-PLIN5 inhibitors: HNF4 split-luciferase | HNF4 dimerization, luminescence, biochemical | inhibition, % at 4 µM | 2,200 compounds, 77% hits | AID 651674 | shares compounds with ABHD5 PLIN5 PPI;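 active = mean inhibition across replicate wells exceeding the computed hit threshold, cut at about 13% in these data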;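 also: light from luciferase halves that rejoin when HNF4 fusion proteins dimerize; 0% = DMSO only wells and the 100% control is not given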
* hit, by the source's call; x = no result shown.

SMILES	Mdm2-MdmX inh	UPR XBP1 act	CHOP UPR activ	ABHD5 PLIN5 PPI	Exocytosis inh	CHOP UPR conf	Mdm2-MdmX conf	Full FLuc ctr	ABHD5 PLIN5 conf	HNF4 counter
Cc1cc(N/N=C/c2cccc(Cl)c2)nc(-n2nc(C)cc2C)n1	64*	6	51*	-10	-6	7	31	x	x	x
CCCCC(=O)/C=C/n1c(=S)oc2ccccc21	100*	-1	120*	16	12	21	33	x	x	x
CC(C)[C@H](NC(=O)OC(C)(C)C)c1nnc(S(=O)(=O)Cc2c(F)cccc2Cl)o1	30	-5	134*	71*	34	95*	x	x	85*	108*
CCCNC(=S)N1CCN(c2nc(C)nc3sc4c(c23)CCCC4)CC1	14	-4	-1	0	1	x	x	x	x	x
Nc1nnnn1/N=C/C(Br)=C/c1ccccc1	100*	-3	109*	28*	-1	64*	93*	50*	54*	51*
COc1ccccc1-c1cc(C(F)(F)F)c(C#N)c(=O)[nH]1	-6	2	-1	-5	2	x	x	x	x	x
Cn1c(=O)c2c(SCC(=O)NC3CCCC3)nc(CC(C)(C)C)nc2n(C)c1=O	19	-8	-1	3	38	x	x	x	x	x
O=C(OCc1nnc(-c2ccccc2)o1)C12CC3CC(CC(Br)(C3)C1)C2	x	x	x	-8	0	x	x	x	x	x
O=[N+]([O-])c1cccc(-n2nnnc2CN2CCCCCC2)c1	14	8	0	1	-3	x	x	x	x	x
Cc1cc(C)c(C(CC(=O)c2cccs2)C(C#N)C#N)c(C)c1 (centres undefined)	28	-1	47*	24*	-2	95*	x	x	64*	41*
CCOc1ccc(/C=C/C(=O)c2ccc(-c3ccccc3)cc2)cc1	10	-4	1	5	-2	x	x	x	x	x
O=C(NCc1cccnc1)/C(=C/c1ccc(-c2cccc(Cl)c2)o1)S(=O)(=O)c1ccccc1	99*	-8	83*	48*	7	114*	100*	51*	40*	39*
C=C(C)C(=O)OC1(C(F)(F)F)Oc2cc(C)ccc2NC1=O (centres undefined)	100*	-5	45*	8	17	20	61*	16	x	x
Oc1c(CN2CCc3ccccc3C2)cc(Cl)c2cccnc12	70*	21	86*	-3	0	325*	80*	46*	x	x
COc1ccc(/C=N/Nc2cc(C)nc(-n3nc(C)cc3C)n2)cc1	54*	8	52*	-7	4	33*	40*	52*	x	x
CCOc1ccc(NC(=O)C(CC(=O)O)Cc2ccccc2)cc1 (centres undefined)	-3	0	1	-12	-4	x	x	x	x	x
O=C1C(=O)c2c(C(=O)c3ccccc3)coc2-c2ccccc21	100*	23	48*	69*	92*	30	5	x	85*	45*
Cc1nc([N+](=O)[O-])c(Br)n1CC(=O)c1ccc2ccccc2c1	87*	2	144*	25*	2	104*	23	x	53*	36*
CCOc1ccc(CN2CCCC(CO)(Cc3ccccc3F)C2)cc1 (centres undefined)	23	-1	1	7	-6	x	x	x	x	x
Cc1ccc(S/C=C\C(=O)c2ccccc2)cc1	13	0	69*	31*	2	56*	x	x	48*	33*

Compound activity: PubChem BioAssay, several laboratories
